# SR-BI DiI-HDL act – activators of SR-BI mediated HDL lipid uptake; CHO ldlA[mSR-BI] cells, DiI-HDL uptake fluorescence, 3 h; 100 = double the neutral-control signal; activation, % at 12.5 µM; 320,000 tested, 0.096% active; AID 504775;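 active = mean replicate activation of at least 60% and every replicate at or above 60%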;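 also: 0% = median plate neutral-control signal and 100% = twice that signal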
#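 Material: SR-BI-overexpressing, LDLR-lacking CHO cells; schedule: compound exposure 3 h, 37 °C; reagent: DiI-labelled HDL at 10 µg/mL final; technique: bottom-read fluorescence, 550/595 nm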
# XiGFP reactiv – X-chromosome reactivation activator; AID 743238; 360,000 tested, 0.055% active; activation, % at 7.58 µM; XiGFP mouse fibroblasts, % GFP-positive cells imaging, 3 d; cells co-treated with 5-aza-dC sensitizer; scaled so ellipticine positive control = 100%;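 active = mean normalized replicate activation at least 10% and every replicate at or above 10%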;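 also: 0% = median of on-plate neutral control wells and 100% = ellipticine 6 µM median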
#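 Material: SV40-immortalized XiGFP fibroblast cells, line 68-5-11 | Buffer or medium: DMEM containing 5-aza-dC | Dosing: One concentration, pinned | Times: 3 d treatment, 15 min room-temperature fixation | Controls: Ellipticine 6 µM positive control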
# ARNT TACC3 PPI – ARNT/TACC3 interaction disruption. Q9Y6A5. AlphaScreen His-ARNT PAS-B/GST-TACC3 binding, luminescence; TACC3 fragment carries E629A point mutation. 390,000 tested, 0.66% active. inhibition, % at 9.99 µM;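 active = mean inhibition of replicates at least 50% and at least half of replicates each reaching 50%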;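 also: 0% = complete ARNT plus TACC3 wells and 100% = ARNT alone without TACC3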
# NSD2 inh – NSD2 (human) methyltransferase inhibition. O96028. NSD2 peptide methylation, AlphaScreen, 120 min. inhibition, % at 12.5 µM. 310,000 tested, 0.54% active. AID 743445; in the data active = inhibition above about 50%
# Target sequence (O96028 whole entry, looked up): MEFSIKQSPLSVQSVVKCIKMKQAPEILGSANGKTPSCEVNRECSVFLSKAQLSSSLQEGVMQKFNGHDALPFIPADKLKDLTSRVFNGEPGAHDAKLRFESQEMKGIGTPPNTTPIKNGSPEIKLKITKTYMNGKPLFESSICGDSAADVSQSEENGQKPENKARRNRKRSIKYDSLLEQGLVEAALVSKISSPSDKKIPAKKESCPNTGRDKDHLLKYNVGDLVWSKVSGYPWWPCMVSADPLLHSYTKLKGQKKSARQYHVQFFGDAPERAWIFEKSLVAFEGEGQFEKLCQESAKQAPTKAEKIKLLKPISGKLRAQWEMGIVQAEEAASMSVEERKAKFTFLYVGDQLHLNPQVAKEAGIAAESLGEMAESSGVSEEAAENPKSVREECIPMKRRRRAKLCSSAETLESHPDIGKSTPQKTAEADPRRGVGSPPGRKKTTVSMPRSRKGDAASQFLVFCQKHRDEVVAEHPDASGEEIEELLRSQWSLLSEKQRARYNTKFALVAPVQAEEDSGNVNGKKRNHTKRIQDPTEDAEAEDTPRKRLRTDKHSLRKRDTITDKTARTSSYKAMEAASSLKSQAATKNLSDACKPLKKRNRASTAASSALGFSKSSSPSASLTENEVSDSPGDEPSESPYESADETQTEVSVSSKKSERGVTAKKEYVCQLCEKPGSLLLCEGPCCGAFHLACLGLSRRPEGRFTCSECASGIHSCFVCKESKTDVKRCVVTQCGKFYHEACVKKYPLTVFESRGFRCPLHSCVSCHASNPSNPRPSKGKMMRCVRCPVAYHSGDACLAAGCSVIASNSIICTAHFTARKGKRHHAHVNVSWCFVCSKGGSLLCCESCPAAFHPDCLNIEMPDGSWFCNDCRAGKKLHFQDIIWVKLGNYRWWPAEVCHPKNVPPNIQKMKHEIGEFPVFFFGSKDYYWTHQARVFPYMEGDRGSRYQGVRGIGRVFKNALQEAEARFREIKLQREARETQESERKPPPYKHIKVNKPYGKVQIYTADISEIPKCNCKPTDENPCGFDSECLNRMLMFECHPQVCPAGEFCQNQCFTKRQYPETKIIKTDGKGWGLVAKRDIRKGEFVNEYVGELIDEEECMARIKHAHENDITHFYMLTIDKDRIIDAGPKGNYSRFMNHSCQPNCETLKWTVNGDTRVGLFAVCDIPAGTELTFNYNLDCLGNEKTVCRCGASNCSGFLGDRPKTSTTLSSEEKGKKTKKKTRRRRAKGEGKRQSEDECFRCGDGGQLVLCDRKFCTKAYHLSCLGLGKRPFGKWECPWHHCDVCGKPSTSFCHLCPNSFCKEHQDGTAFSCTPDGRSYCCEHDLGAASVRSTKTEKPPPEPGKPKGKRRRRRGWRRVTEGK
# SR-BI DiI inh – mouse SR-BI HDL lipid transfer inhibition | ldlA[mSR-BI] CHO cells, DiI-HDL uptake fluorescence, 3 h | 320,000 tested, 0.96% active | inhibition, % at 12.5 µM;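 active = mean replicate inhibition of at least 70% and a set share of replicates each scoring 70 or more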;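 also: 0% = median of neutral control wells and 100% = median of positive control wells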
# HGIII-sPLA2 inh – Blocks human group III sPLA2 activity; Q9NZ20; QFRET BODIPY PC-A2 liposome hydrolysis, fluorescence; inhibition, % at 12.2 µM; 370,000 tested, 0.56% active;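 active = inhibition above mean plus 3 SD of compounds lying within the high and low control bounds, cut at about 19% in these data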;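 also: 0% = median of test compound wells and 100% = no enzyme DMSO wells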
# An asterisk follows results filed as active; ? = inconclusive; . = not tested or not shown. Most compounds without a hit are left out; they make up all but 2% or so of the library.
SMILES,SR-BI DiI-HDL act,XiGFP reactiv,ARNT TACC3 PPI,NSD2 inh,SR-BI DiI inh,HGIII-sPLA2 inh
CO[C@H]1CN(C)C(=O)c2ccc(NS(=O)(=O)c3cn(C)cn3)cc2OC[C@@H](C)N(Cc2cccc(F)c2)C[C@@H]1C,.,1,2,.,.,.
CCOc1cc(N(CC)CC)ccc1/C=C(/C#N)c1nc2ccccc2[nH]1,-109,.,1,-4,109*,-9
CCC(C)C(=O)Nc1nc(C)c(-c2csc(Nc3ccccc3OC)n2)s1 (centres undefined),-78,0,.,.,78*,-7
CC(=O)c1c(C)[nH]c(C(=O)Nc2cccc(S(=O)(=O)N(C)c3ccccc3)c2)c1C,-80,0,3,4,80*,-40
COc1ccccc1CCC(=O)OCC(=O)NC1CC1,14,0,-6,-2,-14,9
Cc1ccc(Cn2ccsc2=NC(=O)CCl)cc1,12,1,-8,26,-12,4
O=C(C1CCOCC1)N1CC[C@@H]2[C@@H](CO)Nc3ccc(-c4cccc(F)c4)cc3[C@@H]21,.,0,-2,.,.,.
O=C(/C=C1\NC2(CCCC2)Cc2ccccc21)C(=O)N/N=C/c1ccccc1O,-114,1,-13,43,114*,18
Cc1cccc(COc2ccccc2C(=O)OCC(=O)N(C)c2c(N)n(Cc3ccccc3)c(=O)[nH]c2=O)c1,-87,0,0,0,87*,-16
COc1ccc(-c2[nH]c(-c3ccc(C)cc3)nc2SCC(=O)Nc2nccs2)cc1,-69,0,0,0,69,1
Oc1c(Cl)cc(Cl)c(Cl)c1CN1CCOCC1,-6,0,-3,1,6,-4
CC(C)C1Oc2ccccc2N(CC(=O)N(Cc2ccccn2)C2CC2)C1=O (centres undefined),369*,.,-1,-5,-369,5
O=c1c(C=NCC2CCCO2)c(-c2ccccc2)[nH]n1-c1ccc([N+](=O)[O-])cc1 (centres undefined),.,0,7,0,.,12
O=C(Nc1ccc(Cl)c(S(=O)(=O)N2CCOCC2)c1)c1ccc2c(c1)OCCO2,-72,0,12,.,72*,-9
COc1ccccc1N1CCN(CCCNC(=O)Nc2ccccc2C)CC1,-5,.,8,2,5,1
Fc1ccccc1-c1ccc(/C=N/Nc2nc3ccccc3[nH]2)o1,11,0,7,-11,-11,30*
CNC[C@@H]1OCCCC[C@@H](C)Oc2ccc(NC(=O)Nc3c(C)noc3C)cc2C(=O)N([C@@H](C)CO)C[C@H]1C,.,0,6,.,.,.
COc1cccc(OC)c1C(=O)NCCNc1nc2cc(C)cc(C)c2cc1C#N,.,0,.,.,.,4
COc1ccc(NC(=O)Nc2ccc3c(c2)C(=O)N([C@@H](C)CO)C[C@@H](C)[C@H](CN(C)S(=O)(=O)c2ccccc2)O3)cc1,.,0,0,.,.,.
Cc1c2cc[n+](CCN3CCCCC3)cc2c(C)c2c1[nH]c1ccc(O)cc12,15,.,49*,22,-15,.
CCOC(=O)c1c(C)c(C(=O)NCCc2ccccc2)c(C)n1C,-17,0,-2,-1,17,-1
COc1cc(OC)cc(-c2sc3ccc(OC)cc3c2C#CCCO)c1,-76,0,3,.,76*,-10
CC(C)(C)c1ccc(C(=O)NNC(=S)NC(=O)c2cccnc2)cc1,-24,0,.,.,24,11
N#Cc1ccsc1NC(=O)c1ccc2ncsc2c1,.,0,.,-4,.,2
Cc1ccc(NC(=O)c2cc(NC(=O)c3ccco3)ccc2N2CCOCC2)cc1,-38,.,-2,1,38,-11
SMILES,SR-BI DiI-HDL act,XiGFP reactiv,ARNT TACC3 PPI,NSD2 inh,SR-BI DiI inh,HGIII-sPLA2 inh
CCCOc1ccc(C(=O)NCCO)cc1,3,.,-1,-1,-3,-1
CCOC(=O)Nc1cc2c(c(N)n1)N=C(c1ccccc1)CN2,-64,?,8.7*,1,64,-8
Cc1ccccc1NC(=O)c1cc2c(=O)n3cccc(C)c3nc2s1,.,0,-13,0,.,-2
CCCc1sc(N/N=C/c2ccccn2)nc1-c1ccc(Br)cc1,-72,.,33*,4,72*,16
O=C(COC(=O)C1CC2C=CC1C2)NCCc1ccccc1 (centres undefined),240*,0,-4,-1,-240,7
NC(=NC(=O)c1cccc(C(F)(F)F)c1)c1ccc(C(F)(F)F)cn1,-4,22*,-4,-1,4,-2
NS(=O)(=O)c1ccc(CCNC(=O)c2cc(-c3ccccc3)nc3ccccc23)cc1,-80,0,-1,-1,80*,-12
CN1CCC(N2CCN(C3CN(C4CCCC4)S(=O)(=O)C3)CC2)CC1 (centres undefined),.,0,.,.,.,0
CCCCSc1nnc(-c2ccccc2)c2ccccc12,-74,0,-3,-3,74*,2
COc1ccc(-c2cnc(N)n2C)cc1,17,0,69*,2,-17,3
Cc1cccc(N2C(=O)N3[C@H](c4ccc(Br)cc4)[C@@H]4C(=O)N(C(C)(C)C)C(=O)[C@@H]4[C@]3(C)C2=O)c1,60*,1,-1,.,-60,-29
O=C(Nc1ccccc1)Nc1ccc2c(c1)[C@H]1C[C@@H](CC(=O)N3CCCCC3)O[C@@H](CO)[C@H]1O2,.,0,-5,.,.,.
C[C@H]1CN([C@@H](C)CO)S(=O)(=O)c2ccc(/C=C/c3ccccc3)cc2O[C@H]1CN(C)CC1CC1,.,-1,9,.,.,.
CCOC(=O)c1c(C)[nH]c2cc(Br)c(O)cc12,-3,.,0,0,3,-28
CCN1C(=O)/C(=C2\C=Cc3ccccc3N2CC)SC1=S,-74,.,11,20,74*,19
O=[N+]([O-])c1cc(-c2nnc(Nc3ccccc3)c3ccccc23)ccc1N1CCOCC1,-74,0,9,-4,74*,2
COc1ccc(NC(=O)c2oc3cc(C)c(C)cc3c2C)c(OC)c1,-1,.,-5,.,1,-5
COc1ccc(Cc2nnc(N/N=C/c3ccc(O)cc3O)[nH]c2=O)cc1OC,21,1,62*,25,-21,-7
COc1ccc(CC(=O)N(c2ccccc2)c2nc(C)cs2)cc1,-9,0,-36,-5,9,-1

# Assay outcomes from PubChem.
